The text below walks through data of ChEMBL document CHEMBL1144183, “Synthesis and biological affinity of new imidazo- and indol-arylpiperazine derivatives: further validation of a pharmacophore model for alpha(1)-adrenoceptor antagonists” (Bioorg Med Chem Lett, 2008).

A short description of test [1]: Displacement of [3H]prazosin from alpha1 adrenoceptor in rat cortex membrane. The class given is cell membranes. The method in brief: (§1)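 Competitive radioligand binding on rat cerebral cortex membranes. IC50 was converted to Ki by Cheng–Prusoff, Ki = IC50/(1+[L]/Kd). Ki is the mean of three separate experiments, each run in triplicate.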
Background: In a radioligand displacement assay an active substance lowers the binding of a labelled ligand.

The target in test [2] is T1, 5-hydroxytryptamine receptor 1A (Rattus norvegicus, UniProt P19327).
T1 sequence (P19327 whole entry): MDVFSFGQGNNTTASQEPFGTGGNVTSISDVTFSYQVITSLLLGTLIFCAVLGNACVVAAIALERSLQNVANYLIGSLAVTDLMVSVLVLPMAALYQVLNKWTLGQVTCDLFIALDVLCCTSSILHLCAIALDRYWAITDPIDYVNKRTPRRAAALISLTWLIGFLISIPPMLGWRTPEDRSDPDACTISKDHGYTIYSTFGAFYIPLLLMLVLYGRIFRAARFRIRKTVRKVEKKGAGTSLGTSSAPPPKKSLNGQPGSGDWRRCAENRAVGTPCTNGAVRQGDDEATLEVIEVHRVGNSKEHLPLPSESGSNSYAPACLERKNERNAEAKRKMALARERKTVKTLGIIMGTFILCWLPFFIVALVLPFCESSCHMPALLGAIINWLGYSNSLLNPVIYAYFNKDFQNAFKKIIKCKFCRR
Briefly: Displacement of [3H]8-OH-DPAT from 5HT1A receptor in rat cortex membrane. The test is classed as cell membranes. The method in brief:
as §1

In test [3] the target is T2, Sodium-dependent serotonin transporter (Homo sapiens, UniProt P31645). The test is classed as cell membranes.
Target sequence in this assay (P31645 whole entry): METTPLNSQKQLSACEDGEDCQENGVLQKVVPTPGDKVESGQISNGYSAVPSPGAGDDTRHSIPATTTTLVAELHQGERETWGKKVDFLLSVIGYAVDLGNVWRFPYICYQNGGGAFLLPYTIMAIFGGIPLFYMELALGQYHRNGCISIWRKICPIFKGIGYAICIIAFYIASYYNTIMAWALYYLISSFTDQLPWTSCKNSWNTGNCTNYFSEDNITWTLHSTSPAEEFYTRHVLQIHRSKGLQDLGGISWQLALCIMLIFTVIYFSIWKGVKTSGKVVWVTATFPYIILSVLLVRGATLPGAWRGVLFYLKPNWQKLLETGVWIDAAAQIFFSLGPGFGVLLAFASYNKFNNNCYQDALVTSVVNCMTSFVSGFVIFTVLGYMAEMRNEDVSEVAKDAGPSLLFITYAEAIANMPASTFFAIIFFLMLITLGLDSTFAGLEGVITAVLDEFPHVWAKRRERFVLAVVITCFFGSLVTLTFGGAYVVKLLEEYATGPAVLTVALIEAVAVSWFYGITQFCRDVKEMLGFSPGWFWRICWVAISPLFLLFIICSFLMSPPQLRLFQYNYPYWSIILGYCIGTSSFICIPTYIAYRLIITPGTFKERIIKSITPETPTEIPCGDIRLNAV
Test [4] is filed under the species Rattus norvegicus. The test is described as follows: Ratio of Ki for alpha2 adrenoceptor in rat cortex membrane to Ki for alpha1 adrenoceptor in rat cortex membrane. The test is classed as cell membranes.
The species named for test [5] is Rattus norvegicus. The test is described as follows: Ratio of Ki for 5HT1A receptor in rat cortex membrane to Ki for alpha1 adrenoceptor in rat cortex membrane. The test is classed as cell membranes.
The nature of test [6]: Displacement of [3H]rauwolscine from alpha2 adrenoceptor in rat cortex membrane. The test is classed as cell membranes. The method in brief: as §1
Test [7] concerns the target T2, Sodium-dependent serotonin transporter. Briefly: Displacement of [3H]paroxetine from SERT in human platelet membrane at 10 uM. The test is classed as cell membranes. The method, boiled down: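 Compounds were tested at 10 µM, with percent displacement recorded. Where obtainable, Ki was derived from IC50 by Cheng–Prusoff. Assays were run in triplicate.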
Target sequence in this assay (P31645 whole entry, looked up): as the sequence (P31645 whole entry) above
The target of test [8] is 5-hydroxytryptamine receptor 2A (Homo sapiens, UniProt P28223). Briefly: Displacement of [3H]ketanserine from 5HT2A receptor.
Chain of 5-hydroxytryptamine receptor 2A (P28223 whole entry): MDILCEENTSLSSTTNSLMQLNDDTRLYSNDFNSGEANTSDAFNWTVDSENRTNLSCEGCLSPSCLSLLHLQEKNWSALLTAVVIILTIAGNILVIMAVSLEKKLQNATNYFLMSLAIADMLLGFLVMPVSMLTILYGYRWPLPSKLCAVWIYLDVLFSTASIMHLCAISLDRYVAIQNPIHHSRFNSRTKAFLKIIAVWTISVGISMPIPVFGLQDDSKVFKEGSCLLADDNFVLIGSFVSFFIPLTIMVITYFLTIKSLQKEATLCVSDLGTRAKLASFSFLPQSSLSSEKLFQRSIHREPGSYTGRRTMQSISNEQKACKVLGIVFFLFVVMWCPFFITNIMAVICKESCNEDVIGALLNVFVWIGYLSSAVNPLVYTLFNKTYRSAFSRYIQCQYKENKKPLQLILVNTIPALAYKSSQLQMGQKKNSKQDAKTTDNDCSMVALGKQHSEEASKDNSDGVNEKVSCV

Turning to `O=c1ccc(-n2ccc3ccccc32)nn1CCCCN1CCN(c2ccc3c(c2)OCCO3)CC1`, the Ki in test [1] was 0.014 µM; in test [2], 0.627 µM; in test [3], 0.177 µM; in test [6] it was 0.476 µM. Moreover, the results for the Ratio Ki in the test listed under Rattus norvegicus [4] and in the test listed under Rattus norvegicus [5] were 34 and 44.8, respectively.

For `CCOc1ccccc1N1CCN(CCNC(=O)Cn2nc(-n3ccnc3)ccc2=O)CC1`, the inhibition constant (Ki) in test [1] worked out at 0.234 µM; in test [2] it was 1.15 µM; in test [3], 5.98 µM; in test [6], 3.14 µM. Moreover, the figures for the Ratio Ki in the test listed under Rattus norvegicus [4] and in the test listed under Rattus norvegicus [5] were 13.4 and 4.9, respectively.

`COC(=O)[C@H]1[C@H]2C[C@H]3c4[nH]c5ccccc5c4CCN3C[C@H]2CC[C@@H]1O` [RAUWOLSCINE]: affinity in test [6] was put at a Ki of 0.004 µM.

`CC(C)Oc1ccccc1N1CCN(CCCCn2nc(-n3ccc4ccccc43)ccc2=O)CC1`: the Ki in test [1] came out at 0.0017 µM; in test [2] it was 0.0228 µM; in test [3] it was 1.04 µM; in test [6], 0.0201 µM. The Ratio Ki in the test filed under Rattus norvegicus [4] is 12; in the test listed under Rattus norvegicus [5], 13.6.

Turning to `O=c1ccc(-n2ccnc2)nn1CCCCN1CCN(c2ncccn2)CC1`, the Activity in test [7] amounted to 5%. Moreover, the Ki in test [1] was 0.71 µM; in test [2], 0.89 µM; in test [3], above 10 µM; in test [6] it was 1.55 µM. Further, the values for the Ratio Ki in the test listed under Rattus norvegicus [4] and in the test listed under Rattus norvegicus [5] were 2.2 and 1.25, respectively.

As to `COc1ccccc1N1CCN(CCNC(=O)Cn2nc(-n3ccnc3)ccc2=O)CC1`, the Ki in test [1] was determined as 0.688 µM; in test [2], 2.07 µM; in test [3], 3.46 µM; in test [6] it was 2.97 µM. The Ratio Ki in the test filed under Rattus norvegicus [4] turned out to be 4.3; in the test filed under Rattus norvegicus [5], 3.

With `O=c1ccc(-n2ccnc2)nn1CCCCN1CCN(c2cccc(C(F)(F)F)c2)CC1`, the Ki turned out to be 0.118 µM in test [1]; 0.013 µM in test [2]; 0.23 µM in test [3]; 0.166 µM in test [8]; 0.656 µM in test [6]. In addition, the Ratio Ki in the test filed under Rattus norvegicus [4] stood at 5.6.

The compound `O=c1ccc(-n2ccnc2)nn1CCCCN1CCN(c2ccc3c(c2)OCCO3)CC1` gave an Activity in test [7] of 26%. Also, the Ki is 0.251 µM in test [1], 0.937 µM in test [2], above 10 µM in test [3] and 0.996 µM in test [6]. The figures for the Ratio Ki in the test listed under Rattus norvegicus [4] and in the test filed under Rattus norvegicus [5] were 3.9 and 3.73, respectively.

`CCOc1ccccc1N1CCN(C(=O)CCCn2nc(-n3ccnc3)ccc2=O)CC1` registered an Activity in test [7] of 11%. Moreover, the Ki is 0.492 µM in test [1], 2.25 µM in test [2], above 10 µM in test [3] and 1.76 µM in test [6]. In addition, the Ratio Ki came out at 3.57 in the test listed under Rattus norvegicus [4] and 4.57 in the test listed under Rattus norvegicus [5].

With `O=c1ccc(-n2ccc3ccccc32)nn1CCCCN1CCN(c2cccc(C(F)(F)F)c2)CC1`, the Ki amounted to 0.06 µM in test [1]; 0.062 µM in test [2]; 0.109 µM in test [3]; 0.083 µM in test [8]; 0.462 µM in test [6]. The values for the Ratio Ki in the test filed under Rattus norvegicus [4] and in the test filed under Rattus norvegicus [5] were 7.7 and 1.03, respectively.

`CCOc1ccccc1N1CCN(CCCCn2nc(-n3ccnc3)ccc2=O)CC1`: the Activity in test [7] came out at 15%. In addition, the Ki was 0.0008 µM in test [1], 0.014 µM in test [2], above 10 µM in test [3] and 0.147 µM in test [6]. The figures for the Ratio Ki in the test filed under Rattus norvegicus [4] and in the test filed under Rattus norvegicus [5] were 163 and 15.5, respectively.

With `CC(C)Oc1ccccc1N1CCN(CCNC(=O)Cn2nc(-n3ccnc3)ccc2=O)CC1`, the Ki was 0.22 µM in test [1], 1.91 µM in test [2], above 10 µM in test [3] and 1.96 µM in test [6]. Besides, the Ratio Ki was found to be 8.89 in the test filed under Rattus norvegicus [4] and 8.7 in the test listed under Rattus norvegicus [5].

Turning to `COc1cc2nc(N3CCN(C(=O)c4ccco4)CC3)nc(N)c2cc1OC` [PRAZOSIN], in test [1], the Ki was 0.00024 µM.

For the compound `O=c1ccc(-n2ccc3ccccc32)nn1CCCCN1CCN(c2ncccn2)CC1`, the Activity in test [7] turned out to be 25%. Moreover, the Ki is 0.019 µM in test [1], 0.21 µM in test [2], above 10 µM in test [3] and 0.725 µM in test [6]. Further, the Ratio Ki stood at 38.1 in the test filed under Rattus norvegicus [4] and 11.1 in the test filed under Rattus norvegicus [5].

The compound `COc1ccccc1N1CCN(C(=O)CCCn2nc(-n3ccnc3)ccc2=O)CC1` gave an Activity in test [7] of 3%. For the same compound, the Ki in test [1] is 2.19 µM; in test [2], 0.318 µM; in test [3] it was above 10 µM; in test [6] it was 1.9 µM. Moreover, the Ratio Ki amounted to 0.86 in the test filed under Rattus norvegicus [4] and 0.14 in the test filed under Rattus norvegicus [5].

Regarding `CCOc1ccccc1N1CCN(CCCCn2nc(-n3ccc4ccccc43)ccc2=O)CC1`, the Ki in test [1] is 0.0011 µM; in test [2], 0.0277 µM; in test [3], 0.639 µM; in test [6] it was 0.0701 µM. Further, the Ratio Ki in the test filed under Rattus norvegicus [4] was determined as 62.6; in the test listed under Rattus norvegicus [5], 24.7.

In the case of `CC(C)Oc1ccccc1N1CCN(CCCCn2nc(-n3ccnc3)ccc2=O)CC1`, the Activity in test [7] turned out to be 10%. The Ki in test [1] was 0.0004 µM; in test [2] it was 0.0068 µM; in test [3] it was above 10 µM; in test [6], 0.044 µM. Besides, the Ratio Ki in the test listed under Rattus norvegicus [4] turned out to be 110; in the test listed under Rattus norvegicus [5], 17.

Regarding `CC(C)Oc1ccccc1N1CCN(C(=O)CCCn2nc(-n3ccnc3)ccc2=O)CC1`, in test [7], the Activity was 2%. For the same compound, the Ki was 0.897 µM in test [1], 1.56 µM in test [2], above 10 µM in test [3] and 1.34 µM in test [6]. The Ratio Ki in the test filed under Rattus norvegicus [4] came to 1.49; in the test filed under Rattus norvegicus [5] it was 1.73.

What is called Ki is the dissociation constant of the complex between target and ligand, obtained from inhibition or displacement. A low value points to higher affinity.
